An excerpt weighted towards active compounds, which were near 3.3% of everything screened.
rCAG binder: binds r(CAG) RNA repeats. r(CAG) RNA repeat, TO-PRO-1 dye displacement fluorescence. inhibition, % at 3 µM. 370,000 tested, 1.3% active. AID 651821;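 active = inhibition above the plate cutoff, the mean of all test compounds on that plate plus 3 SD, cut at about 35% in these data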;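 also: higher means more dye released from RNA so lower well fluorescence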
mABHD4 FP: ABHD4 (mouse) inhibition, primary FP screen | purified mABHD4, FP-Rh probe fluorescence polarization | 370,000 tested, 0.54% active | Q8VD66 | inhibition, % at 8.92 µM | AID 720543;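 active = inhibition exceeding the mean over every tested compound plus 3 SD, cut at about 30% in these data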
Target sequence (Q8VD66 whole entry, looked up): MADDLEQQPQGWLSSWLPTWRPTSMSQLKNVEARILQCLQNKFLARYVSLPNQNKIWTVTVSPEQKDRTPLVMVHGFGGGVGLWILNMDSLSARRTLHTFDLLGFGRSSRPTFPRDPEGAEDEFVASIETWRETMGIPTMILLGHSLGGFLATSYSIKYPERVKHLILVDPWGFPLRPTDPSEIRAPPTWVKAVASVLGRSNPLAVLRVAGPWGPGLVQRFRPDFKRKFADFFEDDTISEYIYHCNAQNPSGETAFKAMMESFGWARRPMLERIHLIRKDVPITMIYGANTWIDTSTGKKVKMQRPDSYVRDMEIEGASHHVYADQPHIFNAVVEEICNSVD
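Doses – 8.92 µM, single dose · Material – wild-type mouse ABHD4 protein · Replication – single well per compound (singlicate) · Measure – percent inhibition of probe binding, normalized to plate controls · Schedule – 45 min compound pre-incubation plus 60 min probe step, 25 °C · Detection – fluorescence polarization with parallel and perpendicular emission, 525/598 nm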
SIAE primary: blocks human sialic acid acetylesterase. Q9HAT2. inhibition, % at 9.66 µM. 370,000 tested, 0.69% active. SIAE FP-Rh probe binding, fluorescence polarization;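 active = inhibition above a cutoff: mean of compounds within the control limits plus 3 SD of those, cut at about 17% in these data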
TCR CD3 inh: inhibitors of human TCR-CD3 interaction; TAMRA-labeled TCR probe fluorescence, biochemical; inhibition, % at 9.4 µM; 360,000 tested, 0.37% active; AID 651800; in the data active = inhibition above about 19%;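 also: recombinant mutant TCR 2C K166C tagged with TAMRA read by polarization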
PRMT1 FP inh: blocks human protein arginine methyltransferase 1; Q99873; inhibition, % at 2.79 µM; recombinant PRMT1, activity-based probe fluorescence polarization; AID 652257; 370,000 tested, 1.3% active;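 active = inhibition above about 21% made by adding two undisclosed values, limit read from the data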
PRMT1 confirm: confirmation of human PRMT1 inhibitors. shares compounds with PRMT1 FP inh. recombinant His-PRMT1, activity-based probe fluorescence polarization. inhibition, % at 2.79 µM. 3,300 tested, 42% active. AID 687036;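 active = mean inhibition across replicates above the hit cutoff derived for the earlier primary screen, cut at about 22% in these data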
Of the large screens only hits and unclear results are named; the others gave an inactive call (follow-up assays come after a bar, where shown).

O=C(O)c1cccc(-n2cccc2/C=C\[N+](=O)[O-])c1	PRMT1 FP inh 36 | PRMT1 confirm inactive
O=S(=O)(c1cccc(-c2n[nH]c(=S)n2-c2cccc(C(F)(F)F)c2)c1)N1CCOCC1	none
O=C(OCc1cn([C@@H]2CN(CC3CCCCC3)[C@@H](c3ccccc3)C[C@H]2O)nn1)c1ccccc1	none
Cc1cc(C)nc(SCCN2CCCCC2)n1	PRMT1 FP inh 26 | PRMT1 confirm inactive
O=S1(=O)CC2c3ccc(F)cc3CN2CN1CCc1ccccc1 (stereo unspecified)	none (no result: TCR CD3 inh)
CC1CCN(C(=O)Cn2nnc(-c3ccc(C(C)C)cc3)n2)CC1	none
COC(=O)c1cc(C(c2ccccc2O)C2CCC(C)(C)O2)n2ccccc12 (stereo unspecified)	none (no result: TCR CD3 inh)
Cc1ccc(N=Cc2c(O)n(C)c(=O)n(C)c2=O)nc1	PRMT1 FP inh 29 | PRMT1 confirm inactive
CCN(Cc1ccccc1)S(=O)(=O)CCNC(=O)c1ccccc1	PRMT1 FP inh 33 | PRMT1 confirm inactive
Cc1sc(NC(=O)CSc2nnc(C)c(=O)[nH]2)c(C#N)c1C	PRMT1 FP inh 26.6 | PRMT1 confirm 23.7
CCCCCC[N+](C)(C)CCSSCC[N+](C)(C)CCCCCC	PRMT1 FP inh 90.6 | PRMT1 confirm 55.6
O=C(c1ccc(Br)o1)N1CCN(CCc2ccncc2)CC1	none
COc1ccc(CCNC(=O)c2cc(-c3ccco3)nc3ccccc23)cc1	PRMT1 FP inh 39.5 | PRMT1 confirm inactive
COc1ccc(Cn2cc(CN3[C@@H](CC(C)C)COc4ccc(Cl)cc4S3(=O)=O)nn2)cc1	none (no result: TCR CD3 inh)
COC(=O)C[C@H]1CC[C@@H]2[C@H](COc3ccc(NC(=O)c4cccc(Cl)c4)cc3C(=O)N2C)O1	none (no result: TCR CD3 inh)
CCC(=O)N1CCN(c2ccccc2NC(=O)COc2cc(C)ccc2C(C)C)CC1	PRMT1 FP inh 112 | PRMT1 confirm inactive
COc1ccc2[nH]c(C)c(CCN(Cc3cccs3)C(=S)Nc3ccccc3)c2c1	PRMT1 FP inh 29 | PRMT1 confirm inactive
O=C(Nc1nc2ncccn2c1-c1ccc(C(F)(F)F)cc1)c1ccccc1	none (no result: TCR CD3 inh)
COc1cc(NC(=O)Nc2nc(C(N)C(C)C)cs2)cc(OC)c1OC (stereo unspecified)	none
Cc1cc(C)cc(NC(=O)c2ccc(S(=O)(=O)C(F)F)cc2)c1	none
COC(=O)C1=C(C)N(Cc2cccc(C(F)(F)F)c2)C(=NCc2ccc(OC)cc2)NC1c1cccc(Cl)c1 (stereo unspecified)	none
CN(C)[C@@H]1CCN(c2cccc3c2S(=O)(=O)N2CC[C@@H](C2)O3)C1	none (no result: TCR CD3 inh)
O=S(=O)(c1cccc(-c2n[nH]c(=S)n2-c2ccc(OC(F)(F)F)cc2)c1)N1CCOCC1	PRMT1 FP inh 27 | PRMT1 confirm inactive
O=c1ccsn1Cc1ccccc1	PRMT1 FP inh 36.9 | PRMT1 confirm 44.1
Nc1nnc(SC2CC(=O)N(c3ccccc3)C2=O)s1 (stereo unspecified)	PRMT1 FP inh 74.6 | PRMT1 confirm 72.7
COc1ccc(C(C(=O)Nc2ccc(F)cc2)N2CCN(CC(=O)N3CCCC3)CC2)cc1 (stereo unspecified)	none
O=C(CC(SCCO)c1ccc2c(c1)OCO2)c1cccs1 (stereo unspecified)	PRMT1 FP inh 29.9 | PRMT1 confirm 31.8
O=S1(=O)c2ccc(Br)cc2OC[C@@H](Cc2ccccc2)N1Cc1cn(Cc2ccccc2)nn1	none (no result: TCR CD3 inh)
CCN1/C(=C\C(=S)Nc2ccccc2)Sc2ccccc21	PRMT1 FP inh 71 | PRMT1 confirm inactive
COc1ccc(Cl)cc1NC(=S)N(CCCN1CCOCC1)Cc1cn(C)c2ccccc12	PRMT1 FP inh 34 | PRMT1 confirm 37
O=C(CSC1=NCCN1)Nc1cccc(C(F)(F)F)c1	PRMT1 FP inh 52 | PRMT1 confirm 35
O=C(CSc1nc2nc(-c3cccs3)cc(C(F)(F)F)c2c(=O)[nH]1)NCc1ccco1	PRMT1 FP inh 30 | PRMT1 confirm inactive
CCOc1cc(C2C(C#N)=C(N)OC(C)=C2C(C)=O)cc(Br)c1O (stereo unspecified)	PRMT1 FP inh 26 | PRMT1 confirm 28
CCOC(=O)COn1c(=O)c(-c2ccc(F)cc2)[n+]([O-])c2ccccc21	none
CCCCC(=O)NC(c1ccc(C(C)C)cc1)c1ccc2cccnc2c1O (stereo unspecified)	none
